Hits are enriched below; roughly 3.1% of the tested compounds scored in any of these assays.
PP1 counter = PP1-alpha (human) inhibition in PP5 counter-screen; P62136; purified PP1alpha, OMFP fluorescence; inhibition, % at 6.7 µM; hit rate 0.9% among 320,000;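 active = inhibition above the mean inhibition of all tested compounds plus 3 SD, computed separately for each screening campaign, cut at about 15% in these data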
Target sequence (P62136 whole entry, looked up): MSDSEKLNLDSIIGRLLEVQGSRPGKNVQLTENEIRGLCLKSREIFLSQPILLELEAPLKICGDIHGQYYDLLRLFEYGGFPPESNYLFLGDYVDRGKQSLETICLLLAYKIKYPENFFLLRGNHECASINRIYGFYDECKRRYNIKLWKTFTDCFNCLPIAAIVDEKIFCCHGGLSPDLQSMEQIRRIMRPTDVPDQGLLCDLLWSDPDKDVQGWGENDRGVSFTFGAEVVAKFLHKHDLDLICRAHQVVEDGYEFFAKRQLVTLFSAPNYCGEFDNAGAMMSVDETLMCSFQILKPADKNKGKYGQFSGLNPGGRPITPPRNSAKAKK
HCV core dimer = HCV core protein dimerization inhibition; TR-FRET GST/Flag-core106 dimerization, 1536-well; inhibition, % at 5 µM; hit rate 0.33% among 300,000; AID 1899;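 active = inhibition above the mean of all tested compounds plus 3 SD, set per screening campaign, cut at about 45% in these data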
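Test system: GST/Flag-tagged HCV core106 proteins; Medium: KF-containing HEPES buffer, pH 7.45, DTT, CHAPS, BSA; Times: compound-protein-antibody incubation 4 h at 22.5 °C; Detection: TR-FRET 671 and 617 nm emission; Benchmarks: wells lacking GST-core106 and wells with excess unlabelled core106.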
Myeloid diff 2 = myeloid differentiation induction; ER-HoxA9 myeloid progenitors, lysozyme-GFP differentiation, flow cytometry; calls only at 10 µM; hit rate 1% among 360,000;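 active = normalized GFP-positive differentiation at or above the plate's own cutoff, the solvent-only control mean plus 3 SD; inconclusive = no clear call, values can overlap the other calls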;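 note: cells exposed to compound for four days before flow analysis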
PP5 inh = blocks human protein phosphatase 5 activity | P53041 | purified PP5c, OMFP substrate fluorescence | inhibition, % at 6.7 µM | hit rate 0.18% among 320,000;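 active = inhibition above the campaign's mean inhibition across all tested compounds plus 3 SD, cut at about 9.5% in these data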;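 note: 0% = DMSO only and 100% = 100 µM cantharidin control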
NadD block = blocks S. aureus nicotinate mononucleotide adenylyltransferase; purified NadD enzyme, colorimetric absorbance read-out; inhibition, % at 20 µM; hit rate 0.78% among 360,000; in the data active = inhibition above about 26%
CTSL1 counter = counter-screen for PFM18AAP inhibitors: inhibitors of F. hepatica cathepsin L1. inhibition, % at 5.96 µM. recombinant F. hepatica cathepsin L1, Z-Leu-Arg-MCA fluorescence. hit rate 0.49% among 300,000;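 active = inhibition above the mean of all tested compounds plus 3 SD, set per screening campaign, cut at about 17% in these data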;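 note: 0% = plate median of test compound wells and 100% = 1 µM Z-Phe-Ala-diazomethylketone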
* = called active by the depositor; i = inactive; ? = inconclusive; . = no result shown; + = active, no number.

SMILES	PP1 counter	HCV core dimer	Myeloid diff 2	PP5 inh	NadD block	CTSL1 counter
O=C1C(Cl)=C(N2CCCCCC2)C(=O)N1c1ccc(Cl)cc1	5	26	i	3	0	11
CC(C)(C)N1C(=O)Cc2c1nc(N)c1c(N)nc(N3CCCCC3CO)c(C#N)c21 (centres undefined)	11	-2	i	15*	37*	105*
C[C@H](CO)N1C[C@H](C)[C@@H](CN(C)S(=O)(=O)c2ccccc2F)OCc2cnnn2CCCC1=O	.	.	i	.	-4	.
CCCCC/C=C\C[C@H](O)/C=C/c1cccc(C[C@H](O)CCCCO)n1	5	6	i	0	-2	41*
COc1ccc(/C=N\NC(=S)SCN2C(=O)C3CCC(C)(C2=O)C3(C)C)cc1 (centres undefined)	1	19	i	4	18	3
NC(=O)CC(NC(=O)c1ccc(Br)cc1)c1ccc(N2CCN(c3ccccc3)CC2)c([N+](=O)[O-])c1 (centres undefined)	15*	9	i	2	4	-2
O=C(c1ccccc1)c1coc2ccc(O)c(CN3CCOCC3)c12	-3	-1	i	2	-4	4
Cc1onc(C(=O)Nc2sc3c(c2C#N)CCCC3)c1[N+](=O)[O-]	-3	-10	i	3	1	23*
CN(C(=O)C1CCC(=O)N(Cc2cccc(F)c2)C1)C1CCCCC1 (centres undefined)	-3	1	i	3	2	1
O=c1c2ccccc2nc(COc2ccccc2)n1/N=C/c1cn[nH]c1-c1ccccc1	1	5	+	1	-2	2
COC(=O)[C@H](Cc1ccccc1)NC(=O)[C@@H](N)CC(=O)OCc1ccccc1	-3	.	+	0	2	.
COc1ccc(C)cc1Nc1n[n+](-c2ccccc2)c(-c2cc([N+](=O)[O-])cc(OC)c2O)s1	2	17	+	-6	6	0
CCc1nnc2n1N=C(c1ccc(OC)cc1)CS2	2	-2	i	1	-4	0
O=S(=O)(NCc1ccc(C(F)(F)F)cc1)c1ccc(-n2cnnn2)cc1	-2	0	+	1	-1	-3
Cc1noc(/C=C/c2ccccn2)c1[N+](=O)[O-]	-4	9	+	0	-4	-3
Oc1ccc(C[C@@H]2CNCCN2CCc2cccc3ccccc23)cc1	-2	4	+	-2	-5	3
CCN(C(=O)Cn1nc(C)n2c(cc3cc(C)ccc32)c1=O)c1ccccc1	-2	15	i	2	3	1
CC(=O)c1ccc(N(CC(=O)NC2CCCC2)C(=O)CNC(=O)c2cccs2)cc1	2	-7	i	-7	3	-10
CCOC(=O)c1ccc(Nc2nc(=O)c3cccnc3s2)cc1	0	2	i	3	-11	1
O=[N+]([O-])c1cccc(C2NCC(c3ccccc3Cl)c3c2[nH]c2ccccc32)c1 (centres undefined)	10	4	i	0	10	-3
CCOC(=O)c1c(C)n(-c2ccc(C)cc2)c2ccc(OCC(O)CNCC3CCCO3)cc12 (centres undefined)	16*	-11	?	4	-1	1
Cc1cc(-c2nn(-c3ccccc3)cc2/C=C2\SC(N)=NC2=O)ccc1OC(C)C	0	-8	i	-2	35*	3
CCOc1ccc(-n2c(SCC(=O)Nc3ccc(Br)cc3)nc3n[nH]c(C)c3c2=N)cc1	17*	6	i	3	9	-2
CC(C)c1ccc2[nH]c(O)c(N=NC(=O)c3cccc(S(=O)(=O)N4CCCCC4)c3)c2c1	3	29	i	1	31*	-4
CC1CC(NS(=O)(=O)c2cc3c4c(c2)CCN4C(=O)CC3)CC(C)(C)C1 (centres undefined)	-2	-2	i	1	1	2
SMILES	PP1 counter	HCV core dimer	Myeloid diff 2	PP5 inh	NadD block	CTSL1 counter
C#CCOCCOCCOCCNc1nc(N2CCN(C(=O)CCCCCCCCCCNC(=O)Cn3cc(CCCCCN)nn3)CC2)nc(N2CCN(C(=O)CCCCCCCCCCNC(=O)Cn3cc(C[C@@H](C)O)nn3)CC2)n1	13	-1	i	-3	17	-2
CCc1nc2ccc(C(=O)NCCN3CCOCC3)cn2c1N(CC)CCOC	.	.	i	.	2	.
O=C1CCCCC(=O)N(c2ccccc2)c2ccccc21	1	3	+	-2	-4	-1
Cc1nnc(SCCn2c(N3CCC(C)CC3)nc3c2c(=O)[nH]c(=O)n3C)s1	-2	0	+	2	-3	0
CCOc1ccc(-n2c(-c3ccccc3)nnc2-c2ccccc2)cc1	16*	30	i	1	8	0
O=C(Nc1nc(-c2ccccc2)cs1)C1COc2ccccc2O1 (centres undefined)	0	8	i	2	0	-1
CCCN(CCC)Cc1c(C(=O)N/N=C/CCc2ccccc2)nnn1-c1nonc1N	9	0	i	1	6	3
CN1c2cccc3cccc(c23)N(C)C1c1cccs1	2	-13	i	2	7	3
CN1CCC(N(C)C(=O)c2cc(-c3ccccc3Cl)nc3ccccc23)CC1	-5	.	+	4	-10	.
CCOC(=O)N1CCC(Nc2c(OCC)c(=O)c2=O)CC1	2	2	i	5	-3	36*
COc1ccc([C@H]2CC(=O)C=C(c3cc(Br)ccc3OC)C2)cc1	.	.	+	.	2	.
c1ccc(OCc2nn3c(-c4n[nH]c5c4CCC5)nnc3s2)cc1	9	47*	i	-1	3	0
O=C1Cc2cc(S(=O)(=O)N3CCN(c4ccc(C(=O)O)cc4)CC3)ccc2N1	.	.	i	.	-2	.
Cc1ccc(O)c(NC(=O)c2ccc3c(c2)C(=O)N(Cc2cccnc2)C3=O)c1	6	-4	+	0	-3	-1
Cc1ccc(C)c(SCC(=O)OC/C(O)=C(\C#N)c2nc3ccccc3[nH]2)c1	.	.	i	.	28	.
Cn1cc(CNCc2ccc(-n3cccn3)cc2)c(-c2ccccc2F)n1	1	-3	i	3	-5	-4
CC(C)c1ccc2[nH]c(O)c(N=NC(=O)c3cccc(S(=O)(=O)Nc4ccc(Cl)cc4)c3)c2c1	-1	12	i	-2	37*	1
COCCNc1nc2c(c(=O)n(Cc3cccc(Cl)c3)c(=O)n2C)n1C	0	1	+	1	-2	3
CCCCn1c(N)c(N(CCC(C)C)C(=O)COC(=O)c2ccc3ccccc3c2)c(=O)[nH]c1=O	.	.	i	.	0	.
COc1ccc(NS(=O)(=O)c2ccc(N3CCOCC3)c(NC(=O)c3ccc(F)cc3)c2)cc1	2	-2	i	0	-4	1
COc1ccc(Nc2ccc3c(c2)=NC2(CCCCC2)[N+]=3[O-])cc1	3	-44	?	3	-3	-1
COC(=O)c1cccc(N2C(=O)C(Cl)=C(N3CCOCC3)C2=O)c1	2	-7	i	-1	3	32*

Screening data as filed in PubChem BioAssay.
